A word on the LD50: it is the dose at which mortality reaches 50%.

This note sets out measurements from ChEMBL document CHEMBL3244427, “Nonsteroidal antiinflammatory agents. 2. Derivatives/analogues of dibenz[b,e]oxepin-3-acetic acid” (J Med Chem, 1978).

Molecules are shown by their SMILES.

The test system of one series is Rattus norvegicus. Briefly: Antiinflammatory activity in po dosed Donryu rat assessed as inhibition of carrageenan-induced paw edema. Format: functional. To be noted: read-out: ID50 (the source's name). In outline:
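Male Donryu rats weighing 130–160 g. Carrageenan was used to induce paw edema. ID50 was read from a regression line fitted by least squares, with 95% fiducial limits calculated by Filler's equation.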
(In the carrageenan paw model, swelling and tenderness develop within hours.)

Series [1] in a line: Therapeutic index, ratio of UD50 for ulcerogenicity in po dosed Donryu rat assessed as gastric lesion to ID50 for antiinflammatory activity in po dosed Donryu rat assessed as inhibition of carrageenan-induced paw edema. The series is classed as organism-based, Stomach. To be noted: in vivo, read-out: TI.
A short description of series [2]: Ulcerogenicity in po dosed Donryu rat assessed as gastric lesion. Format: toxicity, organism-based, Stomach. As to conditions: in vivo, read-out: UD50 (the source's name). The gist of the method: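 Male Donryu rats weighing 130–160 g. Gastric lesions were induced and then examined.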
A short description of series [3]: Toxicity in po dosed Donryu rat assessed as mortality. Format: organism-based. As to conditions: in vivo. In outline: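 Acute toxicity was tested in male Donryu rats weighing 130–160 g, with mortality as the end point.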
Series [4] in a line: Therapeutic index, ratio of LD50 for po dosed Donryu rat assessed as mortality to ID50 for antiinflammatory activity in po dosed Donryu rat assessed as inhibition of carrageenan-induced paw edema. The series is classed as organism-based. As to conditions: in vivo, read-out: TI.

Take `O=C(O)Cc1ccc2c(c1)C(=O)c1sccc1CO2`: the ED50 in the series with Rattus norvegicus was 75.1 µmol/kg.

For the compound `O=C(O)Cc1ccc2c(c1)SCc1sccc1C2=O`, in the series with Rattus norvegicus, the ED50 came to 40 µmol/kg.

For `CC(CO)c1ccc2c(c1)C(=O)c1ccccc1CO2` (stereo unspecified), the ED50 in the series on Rattus norvegicus amounted to 28.3 µmol/kg.

On to `CC(CO)c1ccc2c(c1)OCc1ccccc1C2=O` (stereo unspecified), for which the ED50 in the series with Rattus norvegicus is 6 µmol/kg.

Consider `O=C(O)c1ccc2c(c1)C(=O)c1ccccc1CO2`, for which the ED50 in the series with Rattus norvegicus was over 70.8 µmol/kg.

`O=C(O)c1ccc2c(c1)OCc1ccccc1C2=O`: the ED50 with Rattus norvegicus was over 70.8 µmol/kg.

As for `O=C1c2ccccc2COc2ccc(-c3nnn[nH]3)cc21`, the ED50 in the series with Rattus norvegicus is over 64.7 µmol/kg.

As to `O=C1c2ccccc2COc2cc(-c3nnn[nH]3)ccc21`, in the series with Rattus norvegicus, the ED50 is over 64.7 µmol/kg.

Regarding `O=C1c2ccccc2COc2ccc(Cc3nnn[nH]3)cc21`, the ED50 in the series with Rattus norvegicus was over 61.6 µmol/kg.

Take `O=C1c2ccccc2COc2cc(Cc3nnn[nH]3)ccc21`: the ED50 with Rattus norvegicus is over 61.6 µmol/kg.

Take `CC(=O)/C=C/c1ccc2c(c1)C(=O)c1ccccc1CO2`: the ED50 in the series with Rattus norvegicus was over 162 µmol/kg.

In the case of `CC(=O)/C=C/c1ccc2c(c1)OCc1ccccc1C2=O`, the ED50 in the series with Rattus norvegicus is over 162 µmol/kg.

As for `COc1ccc(C(=O)/C=C/c2ccc3c(c2)C(=O)c2ccccc2CO3)cc1`, the ED50 with Rattus norvegicus is over 122 µmol/kg.

As for `CC(=O)CCc1ccc2c(c1)OCc1ccccc1C2=O`, the ED50 with Rattus norvegicus stood at 96.7 µmol/kg.

In the case of `CCN(CC)CCOC(=O)Cc1ccc2c(c1)C(=O)c1ccccc1CO2`, the ED50 in the series with Rattus norvegicus came to 133 µmol/kg.

Turning to `O=C(Cc1ccc2c(c1)OCc1ccccc1C2=O)Oc1ccc(C(=O)O)cc1`, the ED50 with Rattus norvegicus stood at 91.6 µmol/kg.

Take `CC1(C)OCC(COC(=O)Cc2ccc3c(c2)OCc2ccccc2C3=O)O1` (stereo unspecified): the selectivity ratio was determined as 5.6 in series [1] and 2.4 in series [4]. For the same compound, the ED50 in the series with Rattus norvegicus is 100 µmol/kg. In series [2], the TD50 stood at 559 µmol/kg. Also, the 50% lethal dose (LD50) in series [3] amounted to 241 µmol/kg.

As for `O=C(Cc1ccc2c(c1)OCc1ccccc1C2=O)OCC(O)CO` (stereo unspecified), the selectivity ratio in series [1] turned out to be 8.1; in series [4], 9. Further, the ED50 with Rattus norvegicus was found to be 31 µmol/kg. Besides, the TD50 in series [2] was 252 µmol/kg. Further, in series [3], the LD50 is 278 µmol/kg.

Consider `NC(=O)Cc1ccc2c(c1)C(=O)c1ccccc1CO2`, for which the ED50 in the series on Rattus norvegicus is over 67.4 µmol/kg.

As for `CCOC(=O)CNC(=O)Cc1ccc2c(c1)OCc1ccccc1C2=O`, the ED50 with Rattus norvegicus was over 50.9 µmol/kg.

Turning to `O=C(O)Cc1ccc2c(c1)COc1ccccc1C2=O`, the ED50 in the series with Rattus norvegicus is 131 µmol/kg.

In the case of `CC(C(=O)O)c1ccc2c(c1)OCc1ccccc1C2=O` (stereo unspecified), in the series on Rattus norvegicus, the ED50 was 2.7 µmol/kg.

`O=C(O)Cc1ccc2c(c1)C(O)c1ccccc1CO2` (stereo unspecified): the ED50 with Rattus norvegicus is over 66.6 µmol/kg.

`O=C(O)Cc1ccc2c(c1)Cc1ccccc1CO2`: the ED50 with Rattus norvegicus worked out at 99.1 µmol/kg.

Regarding `O=C(O)Cc1ccc2c(c1)Cc1ccc(Cl)cc1CO2`, in the series on Rattus norvegicus, the ED50 is over 62.3 µmol/kg.

Turning to `O=C(O)Cc1ccc2c(c1)OCc1ccccc1C2O` (stereo unspecified), in the series on Rattus norvegicus, the ED50 was over 66.6 µmol/kg.

Consider `O=C(O)Cc1ccc2c(c1)OCc1ccccc1C2`, for which the ED50 in the series on Rattus norvegicus came to 35 µmol/kg.

As to `CC(C(=O)O)c1ccc2c(c1)OCc1ccccc1C2` (stereo unspecified), the ED50 in the series with Rattus norvegicus worked out at 12.7 µmol/kg.

As to `O=C(O)Cc1ccc2c(c1)OCc1ccsc1C2=O`, the ED50 in the series with Rattus norvegicus was found to be 61.3 µmol/kg.

Regarding `CC(C(=O)O)c1ccc2c(c1)OCc1ccsc1C2=O` (stereo unspecified), the ED50 in the series on Rattus norvegicus amounted to 43.7 µmol/kg.

Turning to `O=C(O)Cc1ccc2c(c1)SCc1ccsc1C2=O`, the ED50 in the series on Rattus norvegicus is over 62 µmol/kg.

Consider `O=C(O)Cc1ccc2c(c1)C(=O)c1sccc1CS2`, for which the ED50 with Rattus norvegicus is over 62 µmol/kg.

Turning to `O=C(O)Cc1ccc2c(c1)C(=O)c1ccccc1CO2` [ISOXEPAC], the ED50 in the series with Rattus norvegicus was 50 µmol/kg.

Regarding `O=C(O)Cc1ccc2c(c1)OCc1ccccc1C2=O` [OXEPINAC], the selectivity ratio in series [1] is 21.6; in series [4], 29.7. Also, the ED50 in the series on Rattus norvegicus turned out to be 12.9 µmol/kg. In series [2], the TD50 was 279 µmol/kg. In addition, the LD50 in series [3] turned out to be 383 µmol/kg.
